Data published in ChEMBL document CHEMBL4196130, “3-(2-Carboxyethyl)indole-2-carboxylic Acid Derivatives: Structural Requirements and Properties of Potent Agonists of the Orphan G Protein-Coupled Receptor GPR17” (J Med Chem, 2018).
The source made the active and inactive calls. The rule behind the calls is not given here.

How the values were obtained:
[1] = biological target: Glutamate NMDA receptor; experiment: Displacement of [3H]CCP from NMDA receptor glutamate binding site in rat cortical and hippocampal membranes
[2] = biological target: T1, Uracil nucleotide/cysteinyl leukotriene receptor (Homo sapiens, UniProt Q13304); experiment: Agonist activity at human GPR17 expressed in human 1321N1 cells assessed as induction of calcium mobilization at >30 uM after 1 hr by Oregon Green BAPTA-1/AM dye-based fluorescence assay relative to control; type: functional, cell-based
[3] = biological target: T1, Uracil nucleotide/cysteinyl leukotriene receptor; experiment: Agonist activity at human GPR17 expressed in human 1321N1 cells assessed as induction of calcium mobilization after 1 hr by Oregon Green BAPTA-1/AM dye-based fluorescence assay; type: functional, cell-based
Summary of the method: (§1)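 Stably transfected 1321N1 astrocytoma cells were trypsin/EDTA-harvested, held 45 min at 37°C, then loaded 1 h at 25°C in KRH buffer pH 7.4 with 3 µM Oregon Green BAPTA-1/AM and 1% Pluronic F127, washed, and plated at ~16,000 cells/well. Fluorescence was read at 520 nm for 30 s after compound injection. Efficacy was expressed relative to the maximum given by 10 µM MDL 29,951. EC50 came from concentration-response curves, run for compounds exceeding 50% stimulation at 10 µM. At least three independent experiments, each in duplicate.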

[4] = biological target: P2Y purinoceptor 12 (Homo sapiens) (UniProt Q9H244); experiment: Agonist activity at human P2Y12 receptor transfected in CHO cells assessed as induction of beta-arrestin translocation; type: functional, cell-based
Summary of the method: (§2)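 β-Arrestin translocation assays were run in CHO cells stably transfected with human P2Y12 or P2Y14 receptors.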

[5] = biological target: T1, Uracil nucleotide/cysteinyl leukotriene receptor; experiment: Displacement of [3H]PSB-12150 from human GPR17 expressed in CHO cell membranes after 60 mins by liquid scintillation counting
Summary of the method: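 Membranes from CHO cells stably expressing human GPR17 were incubated 60 min at 25°C with 25 nM [3H]PSB-12150 (17 Ci/mmol), 10 mM MgCl2 and increasing test compound concentrations. Bound radioligand was separated by GF/B filtration and counted by liquid scintillation. Nonspecific binding was defined with 100 µM unlabeled PSB-12150. Ki came from the Cheng-Prusoff equation with KD 1190 nM. Three independent experiments in duplicate.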

[6] = biological target: Uracil nucleotide/cysteinyl leukotriene receptor (Rattus norvegicus) (UniProt Q09QM4); experiment: Agonist activity at rat GPR17 expressed in HEK293 cells assessed as induction of intracellular calcium mobilization at 10 uM by calcium 5-dye based assay relative to MDL 29,951; type: functional, cell-based
[7] = biological target: T2, P2Y purinoceptor 14 (Homo sapiens) (UniProt Q15391); experiment: Agonist activity at human P2Y14 receptor transfected in CHO cells assessed as induction of beta-arrestin translocation; type: functional, cell-based; summary of the method: as §2
T2 sequence (whole entry): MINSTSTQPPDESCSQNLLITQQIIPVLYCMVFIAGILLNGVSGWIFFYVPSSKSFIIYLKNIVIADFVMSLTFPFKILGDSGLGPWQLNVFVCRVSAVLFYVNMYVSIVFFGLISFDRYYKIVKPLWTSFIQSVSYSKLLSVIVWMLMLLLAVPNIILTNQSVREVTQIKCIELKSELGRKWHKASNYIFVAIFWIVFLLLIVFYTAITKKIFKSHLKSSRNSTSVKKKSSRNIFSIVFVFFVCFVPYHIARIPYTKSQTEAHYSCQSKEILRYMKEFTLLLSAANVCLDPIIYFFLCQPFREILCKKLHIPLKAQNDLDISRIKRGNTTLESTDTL

[8] = biological target: Uracil nucleotide/cysteinyl leukotriene receptor (Mus musculus, UniProt Q6NS65); experiment: Agonist activity at mouse GPR17 expressed in HEK293 cells assessed as induction of intracellular calcium mobilization by calcium 5-dye based assay; type: functional, cell-based
Summary of the method: (§3)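 HEK293 cells expressing rat or mouse GPR17 were seeded at 60,000 cells/well on poly-D-lysine plates and loaded 40 min with Calcium 5 indicator dye. Calcium signals were read on a plate reader. EC50 was obtained by nonlinear regression of concentration-response data. Means ± SEM from 3 independent experiments.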

[9] = biological target: P2Y purinoceptor 2 (Homo sapiens, UniProt P41231); experiment: Agonist activity at human P2Y2 receptor transfected in human 1321N1 cells assessed as induction of calcium mobilization after 30 mins in presence of UTP by fluo-4 dye based assay; type: functional, cell-based
Summary of the method: (§4)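 Calcium mobilization was measured in 1321N1 astrocytoma cells stably transfected with human P2Y1, P2Y2, P2Y4 or P2Y6 receptors, read on a Flexstation III microplate reader.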

[10] = biological target: Uracil nucleotide/cysteinyl leukotriene receptor (Rattus norvegicus, UniProt Q09QM4); experiment: Agonist activity at rat GPR17 expressed in HEK293 cells assessed as induction of intracellular calcium mobilization by calcium 5-dye based assay; type: functional, cell-based; summary of the method: as §3
[11] = biological target: Uracil nucleotide/cysteinyl leukotriene receptor (Mus musculus) (UniProt Q6NS65); experiment: Agonist activity at mouse GPR17 expressed in HEK293 cells assessed as induction of intracellular calcium mobilization at 10 uM by calcium 5-dye based assay relative to MDL 29,951; type: functional, cell-based
[12] = biological target: P2Y purinoceptor 1 (Homo sapiens) (UniProt P47900); experiment: Agonist activity at human P2Y1 receptor transfected in human 1321N1 cells assessed as induction of calcium mobilization after 30 mins in presence of ADP by fluo-4 dye based assay; type: functional, cell-based; summary of the method: as §4
[13] = Selectivity ratio of EC50 for rat GPR17 expressed in HEK293 cells to EC50 for human GPR17 expressed in human 1321N1 cells; type: cell-based
[14] = Selectivity ratio of EC50 for mouse GPR17 expressed in HEK293 cells to EC50 for human GPR17 expressed in human 1321N1 cells; type: cell-based
[15] = biological target: P2Y purinoceptor 6 (Homo sapiens) (UniProt Q15077); experiment: Agonist activity at human P2Y6 receptor transfected in human 1321N1 cells assessed as induction of calcium mobilization after 30 mins in presence of UDP by fluo-4 dye based assay; type: functional, cell-based; summary of the method: as §4
[16] = biological target: P2Y purinoceptor 4 (Homo sapiens) (UniProt P51582); experiment: Agonist activity at human P2Y4 receptor transfected in human 1321N1 cells assessed as induction of calcium mobilization after 30 mins in presence of UTP by fluo-4 dye based assay; type: functional, cell-based; summary of the method: as §4
[17] = biological target: T1, Uracil nucleotide/cysteinyl leukotriene receptor; experiment: Agonist activity at human GPR17 expressed in human 1321N1 cells assessed as induction of calcium mobilization after 1 hr by Oregon Green BAPTA-1/AM dye-based fluorescence assay relative to MDL 29,951; type: functional, cell-based; summary of the method: as §1
[18] = species on record: Homo sapiens; experiment: Selectivity ratio of EC50 for human P2Y2 receptor transfected in human 1321N1 cells to EC50 for human GPR17 expressed in human 1321N1 cells; type: cell-based
[19] = biological target: T1, Uracil nucleotide/cysteinyl leukotriene receptor; experiment: Agonist activity at human GPR17 expressed in human 1321N1 cells assessed as induction of calcium mobilization at 30 uM after 1 hr by Oregon Green BAPTA-1/AM dye-based fluorescence assay relative to control; type: functional, cell-based
[20] = biological target: T1, Uracil nucleotide/cysteinyl leukotriene receptor; experiment: Agonist activity at human GPR17 expressed in human 1321N1 cells assessed as induction of calcium mobilization at >10 uM after 1 hr by Oregon Green BAPTA-1/AM dye-based fluorescence assay relative to control; type: functional, cell-based
[21] = biological target: T1, Uracil nucleotide/cysteinyl leukotriene receptor; experiment: Agonist activity at human GPR17 expressed in human 1321N1 cells assessed as induction of calcium mobilization at >=10 uM after 1 hr by Oregon Green BAPTA-1/AM dye-based fluorescence assay relative to control; type: functional, cell-based

T1 sequence (Q13304 whole entry): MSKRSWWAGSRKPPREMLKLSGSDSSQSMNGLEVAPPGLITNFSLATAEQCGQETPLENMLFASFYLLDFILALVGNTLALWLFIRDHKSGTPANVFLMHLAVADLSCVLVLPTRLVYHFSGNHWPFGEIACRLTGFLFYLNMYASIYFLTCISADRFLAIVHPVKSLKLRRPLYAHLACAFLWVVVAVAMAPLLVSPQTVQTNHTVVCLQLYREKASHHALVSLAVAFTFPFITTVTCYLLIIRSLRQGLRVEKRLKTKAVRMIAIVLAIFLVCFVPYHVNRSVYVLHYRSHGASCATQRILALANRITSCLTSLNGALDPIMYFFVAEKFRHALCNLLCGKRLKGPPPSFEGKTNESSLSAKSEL
Sequence of Uracil nucleotide/cysteinyl leukotriene receptor (Rattus norvegicus) (Q09QM4 whole entry): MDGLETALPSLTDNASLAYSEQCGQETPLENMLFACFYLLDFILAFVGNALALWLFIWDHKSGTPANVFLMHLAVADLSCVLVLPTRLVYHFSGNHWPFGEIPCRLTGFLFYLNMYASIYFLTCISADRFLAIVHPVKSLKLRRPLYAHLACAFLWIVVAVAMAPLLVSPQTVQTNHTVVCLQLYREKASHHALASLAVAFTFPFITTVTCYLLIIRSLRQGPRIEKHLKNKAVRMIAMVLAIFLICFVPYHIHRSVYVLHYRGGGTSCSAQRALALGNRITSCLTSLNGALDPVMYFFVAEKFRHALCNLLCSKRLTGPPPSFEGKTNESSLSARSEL
Sequence of Uracil nucleotide/cysteinyl leukotriene receptor (Rattus norvegicus, UniProt Q09QM4) (Q09QM4 whole entry): as above
Sequence of P2Y purinoceptor 2 (P41231 whole entry): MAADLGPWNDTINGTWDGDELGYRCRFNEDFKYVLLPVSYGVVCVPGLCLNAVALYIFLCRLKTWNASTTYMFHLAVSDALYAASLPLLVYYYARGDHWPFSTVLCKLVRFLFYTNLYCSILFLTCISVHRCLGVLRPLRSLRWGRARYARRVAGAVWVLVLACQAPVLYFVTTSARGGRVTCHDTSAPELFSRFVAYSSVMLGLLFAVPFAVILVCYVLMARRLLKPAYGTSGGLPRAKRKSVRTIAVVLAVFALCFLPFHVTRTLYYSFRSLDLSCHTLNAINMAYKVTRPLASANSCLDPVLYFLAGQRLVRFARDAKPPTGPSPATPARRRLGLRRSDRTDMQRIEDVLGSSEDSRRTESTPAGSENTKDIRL
Sequence of P2Y purinoceptor 1 (Homo sapiens) (P47900 whole entry): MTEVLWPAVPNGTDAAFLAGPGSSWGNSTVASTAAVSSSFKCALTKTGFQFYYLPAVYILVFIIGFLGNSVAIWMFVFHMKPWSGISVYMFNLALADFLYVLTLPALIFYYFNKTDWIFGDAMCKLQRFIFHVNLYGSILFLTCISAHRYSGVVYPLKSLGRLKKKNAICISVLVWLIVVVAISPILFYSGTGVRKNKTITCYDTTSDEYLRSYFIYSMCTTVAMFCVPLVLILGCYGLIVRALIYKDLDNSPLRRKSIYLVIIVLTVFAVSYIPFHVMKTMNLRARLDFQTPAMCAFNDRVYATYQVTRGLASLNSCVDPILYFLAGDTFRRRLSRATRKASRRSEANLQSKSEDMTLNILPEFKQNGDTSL
Sequence of P2Y purinoceptor 6 (Homo sapiens) (Q15077 whole entry): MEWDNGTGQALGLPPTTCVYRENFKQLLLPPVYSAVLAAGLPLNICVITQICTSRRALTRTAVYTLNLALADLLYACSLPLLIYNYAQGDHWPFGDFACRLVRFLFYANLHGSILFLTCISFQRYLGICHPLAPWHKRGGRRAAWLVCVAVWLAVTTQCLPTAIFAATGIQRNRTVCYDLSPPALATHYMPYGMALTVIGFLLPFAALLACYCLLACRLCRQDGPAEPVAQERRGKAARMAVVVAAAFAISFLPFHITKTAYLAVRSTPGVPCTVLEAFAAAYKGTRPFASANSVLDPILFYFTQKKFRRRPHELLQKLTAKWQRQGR
Sequence of P2Y purinoceptor 12 (Homo sapiens) (Q9H244 whole entry): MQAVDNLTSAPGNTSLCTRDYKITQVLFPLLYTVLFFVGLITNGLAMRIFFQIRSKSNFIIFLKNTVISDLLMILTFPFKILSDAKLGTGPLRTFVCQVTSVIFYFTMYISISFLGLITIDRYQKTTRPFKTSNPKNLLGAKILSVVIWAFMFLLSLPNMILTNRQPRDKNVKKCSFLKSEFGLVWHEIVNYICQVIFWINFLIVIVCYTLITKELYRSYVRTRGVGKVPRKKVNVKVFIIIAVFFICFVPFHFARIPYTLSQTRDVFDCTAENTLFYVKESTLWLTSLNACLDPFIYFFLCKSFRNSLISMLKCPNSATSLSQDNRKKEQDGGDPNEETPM
Sequence of Uracil nucleotide/cysteinyl leukotriene receptor (Mus musculus) (Q6NS65 whole entry): as the sequence (Q09QM4 whole entry) above, with D2N, T6A, A15S, S270A counted along it
Sequence of Uracil nucleotide/cysteinyl leukotriene receptor (Mus musculus, UniProt Q6NS65) (Q6NS65 whole entry): as the sequence (Q09QM4 whole entry) above, with D2N, T6A, A15S, S270A counted along it
Sequence of P2Y purinoceptor 4 (Homo sapiens) (P51582 whole entry): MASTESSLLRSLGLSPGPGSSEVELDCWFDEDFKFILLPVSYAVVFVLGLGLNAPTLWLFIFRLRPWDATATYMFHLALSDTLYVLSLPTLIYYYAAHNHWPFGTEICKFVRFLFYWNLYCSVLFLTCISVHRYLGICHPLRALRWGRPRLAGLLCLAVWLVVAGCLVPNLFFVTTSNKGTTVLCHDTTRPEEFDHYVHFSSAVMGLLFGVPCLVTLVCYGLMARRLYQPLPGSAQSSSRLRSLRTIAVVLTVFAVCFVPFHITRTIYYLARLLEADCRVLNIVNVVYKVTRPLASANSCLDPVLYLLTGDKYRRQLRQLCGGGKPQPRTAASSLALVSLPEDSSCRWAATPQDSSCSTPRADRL

## O=C(O)CCc1c(C(=O)O)[nH]c2c(Cl)cccc12
[1]
  IC50: > 1000 µM
[2]
  Activity: 5%
[3]
  EC50: > 30 µM

## CCCCCCOc1ccc2c(CCC(=O)O)c(C(=O)O)[nH]c2c1
[4]
  Activity: inactive
[5]
  Ki: 1.5 µM
[6]
  Emax: 53%
[7]
  Activity: inactive
[8]
  EC50: 5.51 µM
[9]
  Activity: inactive
[10]
  EC50: 5.31 µM
[11]
  Emax: 28%
[12]
  Activity: inactive
[13]
  Ratio EC50: 34 to 48
[14]
  Ratio EC50: 34 to 48
[3]
  EC50: 0.115 µM
[15]
  Activity: inactive
[16]
  Activity: inactive
[17]
  Emax: 62%

## CCCCCCOc1cc(Cl)c2c(CCC(=O)O)c(C(=O)O)[nH]c2c1
[4]
  Activity: inactive
[5]
  Ki: 13.1 µM
[6]
  Emax: 77%
[7]
  Activity: inactive
[18]
  Ratio EC50: > 700
[8]
  EC50: 3.03 µM
[9]
  EC50: ≥ 50 µM
[10]
  EC50: 2.3 µM
[11]
  Emax: 59%
[12]
  Activity: inactive
[13]
  Ratio EC50: 34 to 48
[14]
  Ratio EC50: 34 to 48
[3]
  EC50: 0.067 µM
[15]
  Activity: inactive
[16]
  Activity: inactive
[17]
  Emax: 95%

## O=C(O)CCc1c(C(=O)O)[nH]c2ccc(Cl)cc12
[1]
  IC50: 35 µM
[2]
  Activity: 11%
[3]
  EC50: > 30 µM

## O=C(O)CCc1c(C(=O)O)[nH]c2cccc(Cl)c12
[19]
  Activity: 52%
[3]
  EC50: 30 µM

## CCCCCCOc1cc(Cl)cc2[nH]c(C(=O)O)c(CCC(=O)O)c12
[3]
  EC50: > 10 µM
[20]
  Activity: 40%

## O=C(O)CCc1c(C(=O)O)[nH]c2cccc(F)c12
[3]
  EC50: ≥ 10 µM
[21]
  Activity: 44%
